Reference: ChEMBL document CHEMBL5500359, “Identification of a new bisindolinone arresting IGROV1 cells proliferation” (Eur J Med Chem, 2024)
Activity calls are given as the source filed them. No cut-off for these calls is given here.

Assays:
Breast cancer cell line [1] = assay: Cytotoxicity against human Breast cancer cells incubated for 48 hrs by SRB assay; type: functional
Outline: (§1)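 NCI-60 five-concentration screen: lines seeded 5×10^3–4×10^4 cells/well depending on line; compound diluted in fresh medium at scalar concentrations 0–100 or 0–1000 μM; 48 h exposure, in situ fixation, sulforhodamine B protein staining, optical density read; GI50, TGI and LC50 per NCI procedures; panel mean = mean graph midpoint.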

IGROV-1 [2] = assay: Antiproliferative activity against human IGROV-1 cells at 5 uM incubated upto 48 hrs by quantitative phase imaging microscopy; type: functional, cell-based
Outline: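 Quantitative phase imaging on IGROV1 seeded 4×10^3/well, 24 h later given 5 μM (six replicates; DMSO ≤0.1% final). Images hourly for 2 days at 37 °C, 5% CO2. Cell count and confluence normalized to experiment start; doubling time derived from growth.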

Ovarian cancer cell line = assay: Cytostatic activity against human Ovarian cancer cells incubated for 48 hrs by SRB assay; type: functional; outline: as §1
[3] = Selectivity index, ratio of IC50 for human HDFa cells to IC50 for human IGROV-1 cells; type: functional
Outline: (§2)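 IGROV1 and HDFa in RPMI 1640 + 10% FCS, 2 mM glutamine, 37 °C, 5% CO2; seeded 1.5×10^4/well, after 24 h exposed 24 h to 0.010–500 μM (DMSO ≤0.1%). MTT 0.2 mg/mL in PBS 2 h at 37 °C, absorbance 570 nm; IC50 from dose-response, three independent experiments each in triplicate; SI = HDFa IC50/IGROV1 IC50.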

CNS carcinoma cell [4] = assay: Cell growth inhibition of human CNS carcinoma cells incubated for 48 hrs by SRB assay; type: functional; outline: as §1
IGROV-1 [5] = assay: Anti-motility activity in human IGROV-1 cells assessed as decrease in cell displacement at 5 uM incubated for 24 hrs; type: functional, cell-based
Outline: (§3)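 Livecyte quantitative phase imaging, label-free single-cell tracking; IGROV1 seeded 4×10^3/well, treated after 24 h with 5 μM in six replicates; frames every 60 min for 2 days, 10× objective, 37 °C, 5% CO2. Each cell tracked for displacement, instantaneous velocity and directionality.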

IGROV-1 [6] = assay: Cytotoxicity against human IGROV-1 cells assessed as reduction in cell viability incubated for 24 hrs by MTT assay; type: functional, cell-based; conditions: IGROV-1, 24 h; outline: as §2
IGROV-1 [7] = assay: Anti-motility activity in human IGROV-1 cells assessed as decrease in cell velocity at 5 uM incubated for 24 hrs; type: functional, cell-based; outline: as §3
Renal cancer cell line = assay: Cytostatic activity against human Renal cancer cells incubated for 48 hrs by SRB assay; type: functional; outline: as §1
HDFa (Homo sapiens) = assay: Antiproliferative activity against human HDFa cells assessed as doubling time at 5 uM measured after 48 hrs (reference value: 35 hrs)
IGROV-1 [8] = assay: Downregulation of RAD51 mRNA level in human IGROV-1 cells at 5 uM pretreated for 24 hrs followed by UV exposure for 6 hrs by qRT-PCR analysis; type: functional, cell-based; conditions: time 30.0 hrs
Outline: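 IGROV1 pretreated 24 h with 5 μM then UV-irradiated (7.5 W lamp, 3 min); CCND1 and RAD51 mRNA by qRT-PCR after column RNA extraction and reverse transcription, fold change versus vehicle; at least triplicate, Student's t-test.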

Colon carcinoma cell = assay: Cytotoxicity against human Colon carcinoma cells incubated for 48 hrs by SRB assay; type: functional; outline: as §1
IGROV-1 [9] = assay: Downregulation of ITAG5 level in human IGROV-1 cells at 5 uM incubated for 6 hrs by Western blot analysis; type: functional, cell-based
Outline: (§4)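 IGROV1 exposed to 5 μM; RIPA lysates at 4 °C, protein quantified, SDS-PAGE (12.5% or 7.5%), nitrocellulose blot probed overnight at 4 °C for cyclin D1 or α5 integrin subunit; densitometry normalized to α-tubulin, percent of vehicle, mean ± SD of three experiments.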

NSCLC = assay: Cell growth inhibition of human NSCLC cells incubated for 48 hrs by SRB assay; type: functional; outline: as §1
[10] = Cytotoxicity against human Leukemia cancer cells incubated for 48 hrs by SRB assay; type: functional; conditions: Leukemia cell, read-out: LC50 (the source's name)
Outline: (§5)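 NCI DTP five-concentration screen. Cells were seeded at 5 × 10³–4 × 10⁴ cells/well, depending on the line. Compounds were diluted in fresh medium and added at scalar concentrations over 0–1000 µM or 0–100 µM. After 48 h the cells were fixed in situ, stained with sulforhodamine B, and optical density was read. GI50, TGI and LC50 were derived by NCI procedures, and the panel mean is the mean graph midpoint.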

IGROV-1 [11] = assay: Induction of cell cycle arrest in human IGROV-1 cells assessed as decrease in cell accumulation at S phase at 5 uM incubated for 24 hrs by PI staining based flow cytometry relative to control; type: functional; design: scale not given: the % may be the effect or the level left
Outline: (§6)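 IGROV1 plated 2×10^4 cells/cm², after 24 h given 5 μM for 24 h; cells detached, PBS-washed, stained 30 min at room temperature in dark with 50 μg/mL propidium iodide, 10 μg/mL RNase, 0.01% Igepal, 0.1% sodium citrate; DNA content by flow cytometry, phase percentages versus untreated.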

IGROV-1 [12] = assay: Downregulation of CCND1 level in human IGROV-1 cells at 5 uM incubated for 6 hrs by Western blot analysis; type: functional, cell-based; outline: as §4
IGROV-1 [13] = assay: Induction of DNA damage in human IGROV-1 cells assessed as increase in gamma-H2AX phosphorylation at 5 uM pretreated for 24 hrs followed by UV exposure for 6 hrs by Western blot analysis; type: functional, cell-based; conditions: time 30.0 hrs
Outline: (§7)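 IGROV1 pretreated 24 h with 5 μM, then UV-irradiated with a 7.5 W lamp for 3 min; UV alone as positive control. Cyclin D1 and RAD51 by RIPA-lysate Western blot normalized to α-tubulin; γH2AX by acid-extracted histone blot normalized to H1; percent of vehicle, mean ± SD, three experiments.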

[14] = Upregulation of histone H2/H3 acetylation in human IGROV-1 cells incubated for 6 hrs by Western blot analysis relative to control; type: functional
Outline: (§8)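 IGROV1 seeded 1.5×10^4 cells/cm², after 48 h exposed 6 h to 5 μM final; histones acid-extracted (0.4 N H2SO4) from nuclei isolated with 10 mM butyrate washes, acetone-precipitated, 15% SDS-PAGE, blotted with anti-acetyl-lysine; densitometry normalized to histone H1, percent of vehicle, mean ± SD of three experiments.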

IGROV-1 [15] = assay: Induction of cell cycle arrest in human IGROV-1 cells assessed as decrease in cell accumulation at G2/M phase at 5 uM incubated for 24 hrs by PI staining based flow cytometry relative to control; type: functional; design: scale not given: the % may be the effect or the level left; outline: as §6
[16] = Upregulation of histone H4 acetylation in human IGROV-1 cells incubated for 6 hrs by Western blot analysis relative to control; type: functional; outline: as §8
IGROV-1 [17] = assay: Effect on p21 level in human IGROV-1 cells at 5 uM incubated for 6 hrs by Western blot analysis; type: functional, cell-based
CNS carcinoma cell [18] = assay: Cytostatic activity against human CNS carcinoma cells incubated for 48 hrs by SRB assay; type: functional; outline: as §1
Breast cancer cell line [19] = assay: Cell growth inhibition of human Breast cancer cells incubated for 48 hrs by SRB assay; type: functional; conditions: read-out: LC50 (the source's name); outline: as §5
IGROV-1 [20] = assay: Downregulation of CCND1 level in human IGROV-1 cells at 5 uM pretreated for 24 hrs followed by UV exposure for 6 hrs by Western blot analysis; type: functional, cell-based; conditions: time 30.0 hrs; outline: as §7
Breast cancer cell line [21] = assay: Cytostatic activity against human Breast cancer cells incubated for 48 hrs by SRB assay; type: functional; outline: as §1

## CC(C)(C)c1cc(/C=C2/C(=O)Nc3cc(Cl)ccc32)c(O)c(/C=C2/C(=O)Nc3cc(Cl)ccc32)c1
Breast cancer cell line [1]
  GI: 48.98 µM
IGROV-1 [2]
  Activity: Active
Ovarian cancer cell line
  TGI: 10 µM
[3]
  Ratio IC50: 3.64
CNS carcinoma cell [4]
  GI50: 2.75 µM
IGROV-1 [5]
  Activity: Active
IGROV-1 [6]
  IC50: 6.06 µM
IGROV-1 [7]
  Activity: Active
Renal cancer cell line
  GI: 11.22 µM
HDFa (Homo sapiens)
  Time: 56 h
IGROV-1 [8]
  Activity: Active
Colon carcinoma cell
  GI: 37.15 µM
IGROV-1 [9]
  Activity: Active
NSCLC
  GI: 3.63 µM
[10]
  CC50: 97.7 µM
IGROV-1 [11]
  Activity: 21.2%
IGROV-1 [12]
  Activity: Active
IGROV-1 [13]
  Activity: Active
[14]
  Activity: 55.2%
IGROV-1 [15]
  Activity: 11.9%
[16]
  Activity: 68.5%
IGROV-1 [17]
  Activity: inactive
CNS carcinoma cell [18]
  GI: 11.75 µM
Breast cancer cell line [19]
  CC50: 2.95 µM
IGROV-1 [20]
  Activity: Active
Breast cancer cell line [21]
  TGI: 13.2 µM
